Calls of active or inactive are those of the source. No cut-off for these calls is given here.

The test system of one assay is Platelet. Description: Cytotoxicity against platelets in human PRP assessed as reduction in cell viability measured after 48 hrs by MTS assay. In kind it is cell-based. The gist of the method: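 Washed human platelets from PRP were kept in HEPES Tyrode's buffer with 1 µM PGE1 and 0.2 units/mL apyrase at 2×10^8/mL.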
A general note: Tetrazolium dyes change colour on reduction, which living cells bring about.

Assay [1] deals with RS4-11. Description: Cytotoxicity against human RS4-11 cells assessed as reduction in cell viability measured after 48 hrs in presence of VHL-032 by MTS assay. The class given is functional, cell-based. As to conditions: RS4-11, 48 h. The gist of the method: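 RS4;11 cells were pretreated with 10 µM VHL-032, then exposed to compound for 48 h. Viability was read by MTS; three independent experiments in triplicate.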

The nature of assay [2]: Binding affinity to human BCL-XL expressed in Escherichia coli/recombinant human VHL (54 to end residues) fused to human N-terminal GST-tagged elongin-C/elongin -B/N-terminal His-tagged CUL2/Rbx1 expressed in baculovirus infected Sf21 insect cells assessed as ternary complex formation at up to 100000 nM measured after 30 mins by AlphaLISA assay. The gist of the method:
(§1)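 Cell-free ternary complex AlphaLISA: 6×His-tagged BCL-XL, BCL-2 or MCL-1 (20 nM) mixed with serially diluted compound (4× dilution) and GST-VCB (20 nM) in 25 mM HEPES pH 7.5, 100 mM NaCl, 0.1% BSA, 0.005% Tween 20. After 30 min at room temperature, glutathione donor beads were added for 15 min, then anti-His acceptor beads for 45 min in the dark. Luminescence was plotted against log compound concentration.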

For assay [3], the target named is T1, von Hippel-Lindau disease tumor suppressor/Bcl-2-like protein 1 (Homo sapiens, UniProt Q07817+P40337). Briefly: Protac activity at VHL/BCL-XL in human MOLT-4 cells assessed as induction of BCL-XL degradation at 100 nM measured up to 72 hrs by Western blot analysis. In kind it is cell-based. In outline:
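MOLT-4 cells were treated with 100 nM for a series of times. For washout, cells were treated for 16 h and sampled at times after compound removal. BCL-XL and β-actin were immunoblotted.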

Assay [4] addresses T1, von Hippel-Lindau disease tumor suppressor/Bcl-2-like protein 1. Briefly: Protac activity at VHL/BCL-XL in human MOLT-4 cells assessed as induction of BCL-XL degradation at 10 uM pretreated with MG-132 followed by compound treatement measured after 12 hrs by Western blot analysis. The class given is cell-based. In outline:
(§2)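 MOLT-4 cells were pretreated with 10 µM VHL-032 or 1 µM MG-132, followed by 12 h compound treatment. BCL-XL and β-actin were immunoblotted; blots representative of three experiments.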
(In general: Immunoblotting shows a protein as a band on a membrane.)

Assay [5] is described as follows: Binding affinity to C-terminal His-tagged human BCL-2 (1 to 211 residues) expressed in Escherichia coli/recombinant human VHL (54 to end residues) fused to human N-terminal GST-tagged elongin-C/elongin -B/N-terminal His-tagged CUL2/Rbx1 expressed in baculovirus infected Sf21 insect cells measured after 2 hrs by AlphaScreen assay. In outline: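 AlphaScreen displacement, run with or without VCB. Biotin-Bim (80 nM, for BCL-2) or biotin-Bad (16 nM, for BCL-XL) was combined with serially diluted compound and 6×His protein in 25 mM HEPES pH 7.5, 100 mM NaCl, 0.1% BSA, 0.005% Tween 20. Anti-His acceptor beads were added for 1 h at room temperature, then streptavidin donor beads for 30 min in the dark. Ki was fitted by one-site competitive model from peptide concentration and measured Kd values; reported as mean ± SD of at least two experiments in triplicate.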
Background: Bead proximity is the source of the signal in Alpha formats.

The test system of assay [6] is MOLT-4. Description: Induction of apoptosis in human MOLT-4 cells assessed as late apoptotic cells at 10 nM measured after 48 hrs by annexinV-FITC/propidium iodide staining based flow cytometry (reference value: 1%). In kind it is functional.
Assay [7] concerns the target von Hippel-Lindau disease tumor suppressor/Apoptosis regulator Bcl-2 (Homo sapiens) (UniProt P10415+P40337). Description: Binding affinity to VHL/BCL-2 in human RS4-11 cells assessed as ternary complex formation at up to 300 nM measured after 12 hrs by immunoprecipitation assay. In kind it is cell-based.
For assay [8], the system named is MOLT-4. Briefly: Induction of apoptosis in human MOLT-4 cells assessed as […] in full caspase-3 level at up to 1000 nM measured after 16 hrs by immunoblotting analysis. In kind it is functional, cell-based. The gist of the method: (§3)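 MOLT-4 cells were treated at a range of concentrations for 16 h. Lysates were immunoblotted for cleaved and full caspase-3, cleaved and full PARP, and β-actin; blots representative of three experiments.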

Assay [9] concerns the target T1, von Hippel-Lindau disease tumor suppressor/Bcl-2-like protein 1. Description: Protac activity at VHL/BCL-XL in human MOLT-4 cells assessed as induction of BCL-XL degradation at 10 uM pretreated with VHL-032 followed by compound treatement measured after 12 hrs by Western blot analysis. The class given is cell-based. In outline:
as §2

Assay [10] has as its system MOLT-4. Briefly: Induction of apoptosis in human MOLT-4 cells assessed as […] in cleaved caspase-3 level at up to 1000 nM measured after 16 hrs by immunoblotting analysis. In kind it is functional, cell-based. The gist of the method: as §3
Assay [11] in a line: Binding affinity to C-terminal His-tagged human BCL-2 (1 to 211 residues) expressed in Escherichia coli/recombinant human VHL (54 to end residues) fused to human N-terminal GST-tagged elongin-C/elongin -B/N-terminal His-tagged CUL2/Rbx1 expressed in baculovirus infected Sf21 insect cells assessed as ternary complex formation at up to 100000 nM measured after 30 mins by AlphaLISA assay. The gist of the method: as §1

Assay [12] deals with T1, von Hippel-Lindau disease tumor suppressor/Bcl-2-like protein 1. Description: Binding affinity to Halo-tagged VHL/HiBiT-tagged BCL-XL (unknown origin) expressed in HEK293T cells assessed as ternary complex formation at up to 100000 nM measured after 6 hrs by NanoBRET assay. In kind it is cell-based. The gist of the method: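 NanoBRET in live HEK 293T cells. Cells were transfected with HaloTag-VHL (1 µg), HiBit-BCL-XL or HiBit-BCL-2 (10 ng) and LgBit (10 ng). After 24 h they were seeded at 2×10^4 per well in Opti-MEM with 4% FBS, with or without HaloTag 618 ligand, and held overnight. Serial compound doses were given for 6 h at 37 °C, then Nano-Glo substrate was added and mBRET ratios read. Mean ± s.e.m. of two experiments in triplicate.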

The test system of assay [13] is MOLT-4. Description: Cytotoxicity against human MOLT-4 cells assessed as reduction in cell viability measured after 48 hrs by MTS assay. In kind it is functional, cell-based. The following applies: MOLT-4, 48 h.
Assay [14] has as its target T1, von Hippel-Lindau disease tumor suppressor/Bcl-2-like protein 1. Description: Protac activity at VHL/BCL-XL in human platelets assessed as decrease in BCL-XL protein level at up to […] measured after 16 hrs by Western blot analysis. The following applies: Platelet. The gist of the method: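 Washed human platelets were treated for 16 h at a range of concentrations, and BCL-XL was measured by western blotting.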

Assay [15] concerns RS4-11. Briefly: Cytotoxicity against human RS4-11 cells assessed as reduction in cell viability measured after 48 hrs by MTS assay. The following applies: RS4-11, 48 h. The class given is functional, cell-based.
Assay [16] addresses T1, von Hippel-Lindau disease tumor suppressor/Bcl-2-like protein 1. Briefly: Binding affinity to VHL/ BCL-XL in human RS4-11 cells assessed as ternary complex formation at up to 300 nM measured after 12 hrs in presence of VHL-032 by immunoprecipitation assay. The class given is cell-based.
In another assay the target is Bcl-2-like protein 1 (Homo sapiens, UniProt Q07817). Description: Displacement of biotin-tagged LWAAQRYGRELRRMSDEFEGSFKGL from human BCL-XL expressed in Escherichia coli measured after 2 hrs by AlphaScreen assay. The gist of the method: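 AlphaScreen displacement, run with or without VCB. Anti-His acceptor beads were added for 1 h at room temperature, then streptavidin donor beads for 30 min in the dark. Ki was fitted by one-site competitive model from peptide concentration and measured Kd values; reported as mean ± SD of at least two experiments in triplicate.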
Chain of Bcl-2-like protein 1 (Q07817 whole entry): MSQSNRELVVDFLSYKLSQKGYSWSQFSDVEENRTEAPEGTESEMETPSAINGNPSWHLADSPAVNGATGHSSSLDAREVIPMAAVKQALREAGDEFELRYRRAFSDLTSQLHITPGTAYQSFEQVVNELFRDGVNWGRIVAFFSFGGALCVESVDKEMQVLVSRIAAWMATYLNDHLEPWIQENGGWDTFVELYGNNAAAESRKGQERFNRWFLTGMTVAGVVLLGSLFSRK

T1 sequence (P40337 whole entry, looked up): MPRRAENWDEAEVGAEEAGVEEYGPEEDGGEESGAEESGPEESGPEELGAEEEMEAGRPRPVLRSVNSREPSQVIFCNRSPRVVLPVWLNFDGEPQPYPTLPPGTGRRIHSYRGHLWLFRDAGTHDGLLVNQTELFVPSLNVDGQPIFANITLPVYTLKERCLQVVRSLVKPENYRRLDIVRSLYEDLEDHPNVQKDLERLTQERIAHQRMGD
T1 sequence (Q07817 whole entry, looked up): as the sequence (Q07817 whole entry) above
Chain of von Hippel-Lindau disease tumor suppressor/Apoptosis regulator Bcl-2 (Homo sapiens) (P10415 whole entry, looked up): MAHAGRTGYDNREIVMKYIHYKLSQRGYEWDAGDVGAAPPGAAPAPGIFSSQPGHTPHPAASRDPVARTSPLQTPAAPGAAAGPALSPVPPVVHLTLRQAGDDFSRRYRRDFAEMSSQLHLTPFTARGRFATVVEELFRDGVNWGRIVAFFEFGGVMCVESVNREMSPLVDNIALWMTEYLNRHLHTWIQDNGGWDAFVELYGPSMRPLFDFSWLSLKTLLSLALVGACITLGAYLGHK
Chain of von Hippel-Lindau disease tumor suppressor/Apoptosis regulator Bcl-2 (Homo sapiens) (P40337 whole entry, looked up): as the sequence (P40337 whole entry, looked up) above

For orientation: IC50 means the concentration needed to halve the response being measured. By Kd is commonly meant the constant that tells how readily two partners part at equilibrium. By Ki is commonly meant the equilibrium dissociation constant of an inhibitor or competing ligand from its target. Consider `Cc1ncsc1-c1ccc([C@H](C)NC(=O)[C@@H]2C[C@@H](O)CN2C(=O)[C@@H](NC(=O)CCCCCCCCC(=O)NC[C@]2(C)CCC(c3ccc(Cl)cc3)=C(CN3CCN(c4ccc(C(=O)NS(=O)(=O)c5ccc(N[C@H](CCN6CCOCC6)CSc6ccccc6)c(S(=O)(=O)C(F)(F)F)c5)cc4)CC3)C2)C(C)(C)C)cc1`, for which the IC50 in the assay with Platelet was 950 nM; in the assay with RS4-11 [1], 209 nM; with MOLT-4 [13] it was 15.9 nM; in the assay on RS4-11 [15], 11.3 nM. The result (in assay [2]; in assay [3]; in [7]; in the assay with MOLT-4 [8]; in the assay on MOLT-4 [10]; in [11]) was Active. The outcome in assay [12] was Active. Besides, the result in assay [4], in assay [9], in assay [14] and in assay [16] was inactive. Besides, in assay [5], the Kd was determined as 0.53 nM. The Activity in the assay with MOLT-4 [6] was 21%. In addition, on Bcl-2-like protein 1, affinity was put at a Ki of 2.59 nM.

Source of the values: ChEMBL document CHEMBL5053511, “Discovery of a Novel BCL-XL PROTAC Degrader with Enhanced BCL-2 Inhibition” (J Med Chem, 2021).
